Data set [1] is described as follows: Antifungal activity against Rhizopus microsporus IHEM 15210 by broth microdilution method. The format is functional. Summed up:
(§1)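 Clinical isolates kept at −80°C and subcultured on potato dextrose agar at 35°C before testing. MICs were determined by broth microdilution following the CLSI reference guidelines for filamentous fungi (molds), as part of a 15-strain panel tested against seven antifungal agents.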
In general terms: Broth dilution looks for growth in wells or tubes with falling amounts of substance.

A short description of data set [2]: Antifungal activity against Rhizopus microsporus IHEM 18821 by broth microdilution method. The format is functional. Summed up: as §1
Data set [3] is described as follows: Antifungal activity against Rhizopus microsporus UTHSC 07-371 by broth microdilution method. The format is functional. Put shortly: as §1
The nature of data set [4]: Antifungal activity against Rhizopus microsporus UTHSC 04-3294 by broth microdilution method. The format is functional. Summed up: as §1
Data set [5] in a line: Antifungal activity against Rhizopus microsporus IHEM 13311 by broth microdilution method. The format is functional. Put shortly:
as §1

The nature of data set [6]: Antifungal activity against Rhizopus microsporus UTHSC 03-1802 by broth microdilution method. The format is functional. Put shortly:
as §1

Data set [7] can be described thus: Antifungal activity against Rhizopus microsporus IHEM 9503 by broth microdilution method. The format is functional. Put shortly: as §1
A short description of data set [8]: Antifungal activity against Rhizopus microsporus FMR 3542 by broth microdilution method. The format is functional. Put shortly:
(§2)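 CLSI broth microdilution reference method for molds, run on clinical R. microsporus isolates. Isolates were stored at −80°C and subcultured on potato dextrose agar at 35°C before testing. Breakpoints: intermediate 2 μg/ml, resistant ≥4 μg/ml.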

The nature of data set [9]: Antifungal activity against Rhizopus microsporus IHEM 10123 by broth microdilution method. The class given is functional. Summed up: as §1
Data set [10] is described as follows: Antifungal activity against Rhizopus microsporus CBS 102277 by broth microdilution method. The format is functional. Summed up: as §2
The nature of data set [11]: Antifungal activity against Rhizopus microsporus IHEM 5234 by broth microdilution method. The class given is functional. Summed up: as §2
Data set [12] is described as follows: Antifungal activity against Rhizopus microsporus IHEM 4770 by broth microdilution method. The format is functional. Summed up:
as §1

Data set [13] in a line: Antifungal activity against Rhizopus microsporus IHEM 13267 by broth microdilution method. The format is functional. Summed up:
as §1

Data set [14] can be described thus: Antifungal activity against Rhizopus microsporus UTHSC 01-983 by broth microdilution method. The class given is functional. Summed up: as §2
A short description of data set [15]: Antifungal activity against Rhizopus microsporus UTHSC R-3466 by broth microdilution method. The format is functional. Summed up:
as §2

The subject of data set [16] is Rhizopus microsporus. Description: Antifungal activity against Rhizopus microsporus UTHSC R-3466 infected in OF1 mouse assessed as reduction in fungal load in kidney at 20 mg/kg, QD for 5 days. The class given is functional, organism-based. Further details: dose 20 mg/kg.
In data set [17] the test system is Rhizopus microsporus. Description: Antifungal activity against Rhizopus microsporus FMR 3542 infected in OF1 mouse assessed as reduction in fungal load in brain at 40 mg/kg, QD for 5 days. The format is functional, organism-based. Also noted: dose 40 mg/kg. Summed up: (§3)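 Male OF1 mice (30 g) were immunosuppressed 1 day before infection with cyclophosphamide 200 mg/kg i.p. plus 5-fluorouracil 150 mg/kg i.v., then given 2 × 10^3 CFU i.v. (IHEM 4770: 1 × 10^4 CFU). Oral dosing was 40 mg/kg once daily or 20 mg/kg twice daily, starting 24 h post-challenge; ceftazidime s.c. was given on days 1–7. […], 10 mice per group were killed, and brain and kidney homogenates were plated on PDA (18–24 h, 35°C) for CFU.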

A short description of data set [18]: Drug level in serum of OF1 mouse infected with Rhizopus microsporus FMR 3542 at 20 mg/kg, po BID for 5 days measured after 3 hrs post last dose. The format is ADME, organism-based. Also noted: dose 20 mg/kg, route oral. The settings on record: read-out: Drug uptake. Put shortly: (§4)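 Immunosuppressed OF1 mice were infected i.v. (5 per group) and dosed orally at 40 mg/kg once daily or 20 mg/kg twice daily for 5 days. Sera were taken 3 h and 24 h after the last dose. Drug was measured by agar bioassay with Candida parapsilosis ATCC 22019 in yeast nitrogen broth, against standards of 0.125–10 μg/ml. Samples were run in duplicate, and the mean of four zone readings was read from the standard curve.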

Data set [19] is described as follows: Drug level in serum of OF1 mouse infected with Rhizopus microsporus FMR 3542 at 20 mg/kg, po BID for 5 days measured after 24 hrs post last dose. The format is ADME, organism-based. The settings on record: read-out: Drug uptake. Further details: dose 20 mg/kg, route oral. Summed up: as §4
The subject of data set [20] is Rhizopus microsporus. Description: Antifungal activity against Rhizopus microsporus IHEM 4770 infected in OF1 mouse assessed as reduction in fungal load in brain at 40 mg/kg, QD for 5 days. The format is functional, organism-based. Further details: dose 40 mg/kg. Summed up:
as §3

In data set [21] the test system is Rhizopus microsporus. As to the kind of experiment: Antifungal activity against Rhizopus microsporus UTHSC 01-983 infected in OF1 mouse assessed as reduction in fungal load in brain at 20 mg/kg, QD for 5 days. The class given is functional, organism-based. Further details: dose 20 mg/kg.
Data set [22] can be described thus: Drug level in serum of OF1 mouse infected with Rhizopus microsporus UTHSC 01-983 at 40 mg/kg, po QD for 5 days measured after 3 hrs post last dose. The class given is ADME, organism-based. Further details: dose 40 mg/kg, route oral. The settings on record: read-out: Drug uptake. Summed up:
as §4

Data set [23] can be described thus: Drug level in serum of OF1 mouse infected with Rhizopus microsporus UTHSC 01-983 at 20 mg/kg, po BID for 5 days measured after 3 hrs post last dose. The class given is ADME, organism-based. Further details: dose 20 mg/kg, route oral. As to conditions: read-out: Drug uptake. Put shortly:
as §4

Data set [24] deals with Rhizopus microsporus. Description: Antifungal activity against Rhizopus microsporus IHEM 4770 infected in OF1 mouse assessed as reduction in fungal load in brain at 20 mg/kg, QD for 5 days. The class given is functional, organism-based. Further details: dose 20 mg/kg.
Data set [25] is described as follows: Drug level in serum of OF1 mouse infected with Rhizopus microsporus UTHSC 01-983 at 40 mg/kg, po QD for 5 days measured after 24 hrs post last dose. Further details: dose 40 mg/kg, route oral. As to conditions: read-out: Drug uptake. The class given is ADME, organism-based. Summed up:
as §4

A short description of data set [26]: Drug level in serum of OF1 mouse infected with Rhizopus microsporus FMR 3542 at 40 mg/kg, po QD measured after 24 hrs post last dose. The format is ADME, organism-based. Further details: dose 40 mg/kg, route oral. The settings on record: read-out: Drug uptake. Summed up: as §4
Data set [27] in a line: Drug level in serum of OF1 mouse infected with Rhizopus microsporus UTHSC 01-983 at 20 mg/kg, po BID for 5 days measured after 24 hrs post last dose. As to conditions: read-out: Drug uptake. Further details: dose 20 mg/kg, route oral. The format is ADME, organism-based. Summed up:
as §4

Data set [28] can be described thus: Drug level in serum of OF1 mouse infected with Rhizopus microsporus FMR 3542 at 40 mg/kg, po QD measured after 3 hrs post last dose. The class given is ADME, organism-based. Further details: dose 40 mg/kg, route oral. The settings on record: read-out: Drug uptake. Put shortly:
as §4

This note sets out measurements from ChEMBL document CHEMBL1649290, “Correlation of in vitro activity, serum levels, and in vivo efficacy of posaconazole against Rhizopus microsporus in a murine disseminated infection” (Antimicrob Agents Chemother, 2009).

Values after ≈ are worked out from the molar mass of the structure shown. Active and inactive are the calls of the source. The rule behind the calls is not given here.

Take `C[C@@H]1[C@H](O)[C@@H](C)/C=C/C=C/C=C/C=C/C=C/C=C/C=C/[C@H](O[C@@H]2O[C@H](C)[C@@H](O)[C@H](N)[C@@H]2O)C[C@@H]2O[C@](O)(C[C@@H](O)C[C@@H](O)[C@H](O)CC[C@@H](O)C[C@@H](O)CC(=O)O[C@H]1C)C[C@H](O)[C@H]2C(=O)O`: the MIC (as a rule, the least concentration at which growth counts as inhibited) in data set [1] was 0.5 µg/mL (≈ 0.541 µM); in data set [2] it was 0.5 µg/mL (≈ 0.541 µM); in data set [3], 1 µg/mL (≈ 1.08 µM); in data set [4], 1 µg/mL (≈ 1.08 µM); in data set [5] it was 0.5 µg/mL (≈ 0.541 µM); in data set [6] it was 1 µg/mL (≈ 1.08 µM). The MIC in data set [7], in data set [8], in data set [9], in data set [10], in [11] and in data set [12] was 0.5 µg/mL (≈ 0.541 µM) each time. Further, the MIC in data set [13], in data set [14] and in [15] was 0.5 µg/mL (≈ 0.541 µM) in each case.

Consider `CCC(C)n1ncn(-c2ccc(N3CCN(c4ccc(OCC5COC(Cn6cncn6)(c6ccc(Cl)cc6Cl)O5)cc4)CC3)cc2)c1=O` (stereo not drawn), for which the MIC was found to be 1 µg/mL (≈ 1.42 µM) in [1]; 2 µg/mL (≈ 2.83 µM) in [2]; 1 µg/mL (≈ 1.42 µM) in [3]; 1 µg/mL (≈ 1.42 µM) in data set [4]; 1 µg/mL (≈ 1.42 µM) in data set [5]; 1 µg/mL (≈ 1.42 µM) in [6]. Further, the MIC in [7] is 4 µg/mL (≈ 5.67 µM); in data set [8], 1 µg/mL (≈ 1.42 µM); in [9], 2 µg/mL (≈ 2.83 µM); in [10], 1 µg/mL (≈ 1.42 µM); in data set [11], 1 µg/mL (≈ 1.42 µM); in data set [12], 2 µg/mL (≈ 2.83 µM). For the same molecule, the minimum inhibitory concentration (MIC) in [13], in data set [14] and in data set [15] was 1 µg/mL (≈ 1.42 µM) in each case.

Regarding `C[C@@H](c1ncncc1F)[C@](O)(Cn1cncn1)c1ccc(F)cc1F`, the MIC in data set [8], in data set [10], in data set [11], in data set [14] and in [15] was 4 µg/mL (≈ 11.5 µM) in each case.

As to `CC[C@@H]([C@H](C)O)n1ncn(-c2ccc(N3CCN(c4ccc(OC[C@@H]5CO[C@@](Cn6cncn6)(c6ccc(F)cc6F)C5)cc4)CC3)cc2)c1=O` [POSACONAZOLE], the MIC was found to be 0.5 µg/mL (≈ 0.713 µM) in data set [1]; 1 µg/mL (≈ 1.43 µM) in data set [2]; 0.25 µg/mL (≈ 0.357 µM) in data set [3]; 0.25 µg/mL (≈ 0.357 µM) in data set [4]; 0.5 µg/mL (≈ 0.713 µM) in data set [5]; 0.25 µg/mL (≈ 0.357 µM) in data set [6]. Also, the MIC in data set [7] was 0.5 µg/mL (≈ 0.713 µM); in data set [8] it was 2 µg/mL (≈ 2.85 µM); in data set [9], 1 µg/mL (≈ 1.43 µM); in data set [10], 0.5 µg/mL (≈ 0.713 µM); in [11], 0.25 µg/mL (≈ 0.357 µM); in data set [12], 2 µg/mL (≈ 2.85 µM). For the same molecule, the MIC in data set [13] was 0.5 µg/mL (≈ 0.713 µM); in [14] it was 0.25 µg/mL (≈ 0.357 µM); in data set [15], 0.25 µg/mL (≈ 0.357 µM). Also, the outcome in the data set on Rhizopus microsporus [16], in the data set on Rhizopus microsporus [17], in the data set with Rhizopus microsporus [20], with Rhizopus microsporus [21] and in the data set with Rhizopus microsporus [24] was Active. Moreover, the concentration at 3 h in data set [18] was found to be 8040 ng/mL; in data set [22], 5960 ng/mL; in data set [23], 7600 ng/mL; in data set [28], 5310 ng/mL. For the same molecule, the concentration at 24 h in [19] was 2150 ng/mL; in data set [25], 1050 ng/mL; in [26], 950 ng/mL; in [27], 2040 ng/mL.
